Columns and labels:
[1] = species: Rattus norvegicus; assay: Complete remission of DMBA-induced hormone-dependent mammary carcinoma tumors in rats at 8.5 mg; type: functional
How it was run: (§1)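 Female SD rats bearing DMBA-induced, hormone-dependent mammary adenocarcinoma, with at least one tumor >140 mm², were grouped in tens. Dosing was sc per kg body weight: a single dose daily Monday–Thursday and a double dose Friday. Ovariectomy served as the comparison arm. Complete remission was defined as a tumor no longer palpable. Body weight and tumor area changes were also recorded.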

[2] = species: Rattus norvegicus; assay: Percent change in DMBA-induced hormone-dependent mammary carcinoma tumor area at 8.5 mg after 28 days; type: functional
How it was run: (§2)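 DMBA-induced, hormone-dependent mammary adenocarcinoma in SD rats. Rats bearing at least one tumor >140 mm² were placed in groups of ten. Compound was given sc as a single dose (mg/kg) daily Monday–Thursday and a double dose on Friday. Tumors were counted at the start and as new tumors; responses were scored as complete remission (not palpable), partial remission (≥50% reduction), no change or progression. Tumor area and body weight were recorded as % change.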

[3] = species: Rattus norvegicus; assay: Number of DMBA-induced hormone-dependent mammary carcinoma tumors in ovariectomised rats; type: functional
How it was run: (§3)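 DMBA-induced, hormone-dependent mammary adenocarcinoma in SD rats, with ovariectomy as the treatment. Rats bearing at least one tumor >140 mm² were placed in groups of ten. Tumors were counted at the start and as new tumors. Responses were scored as complete remission, partial remission (≥50% size reduction), no change or progression, with % change in tumor area and body weight.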

[4] = species: Rattus norvegicus; assay: Final number of DMBA-induced hormone-dependent mammary carcinoma tumors in rats at 17 mg; type: functional
How it was run: (§4)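 Sprague-Dawley rats carrying DMBA-induced, hormone-dependent mammary adenocarcinoma, at least one tumor >140 mm², were placed in groups of ten. Compounds were given sc, with doses in mg/kg: a single daily dose Monday to Thursday and a double dose on Friday. Ovariectomy served as a comparator group. New tumors arising during the test were counted.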

[5] = species: Rattus norvegicus; assay: Final number of DMBA-induced hormone-dependent mammary carcinoma tumors in rats at 8.5 mg; type: functional; how it was run: as §4
[6] = species: Rattus norvegicus; assay: Complete remission of DMBA-induced hormone-dependent mammary carcinoma tumors in ovariectomised rats; type: functional; how it was run: as §1
[7] = species: Rattus norvegicus; assay: Partial remission of DMBA-induced hormone-dependent mammary carcinoma tumors in rats at 8.5 mg; type: functional; how it was run: as §2
[8] = species: Rattus norvegicus; assay: Percent change in body weight DMBA-induced hormone-dependent mammary carcinoma tumors in rats at 17 mg for 7 days; type: functional
How it was run: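 DMBA-induced, hormone-dependent mammary adenocarcinoma in SD rats; animals carrying at least one tumor over 140 mm² put in groups of ten. Compound given sc, dose per kg body weight per day: single dose Monday to Thursday, double dose Friday. Body weight read out as % change, alongside tumor counts, remission categories and % change in tumor area.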

[9] = species: Rattus norvegicus; assay: Percent change in body weight DMBA-induced hormone-dependent mammary carcinoma tumors in rats at 34 mg for 7 days; type: functional
[10] = species: Rattus norvegicus; assay: Percent change in body weight DMBA-induced hormone-dependent mammary carcinoma tumors in rats at 8.5 mg for 7 days; type: functional
[11] = species: Rattus norvegicus; assay: Percent change in DMBA-induced hormone-dependent mammary carcinoma tumor area at 17 mg after 28 days; type: functional; how it was run: as §2
[12] = species: Rattus norvegicus; assay: Percent change in DMBA-induced hormone-dependent mammary carcinoma tumor area at 34 mg after 28 days; type: functional; how it was run: as §2
[13] = species: Rattus norvegicus; assay: Partial remission of DMBA-induced hormone-dependent mammary carcinoma tumors in rats at 34 mg; type: functional; how it was run: as §2
[14] = species: Rattus norvegicus; assay: Partial remission of DMBA-induced hormone-dependent mammary carcinoma tumors in ovariectomised rats; type: functional; how it was run: as §3
[15] = species: Rattus norvegicus; assay: Percent unchanged tumor size of DMBA-induced hormone-dependent mammary carcinoma tumors in rats at 8.5 mg; type: functional
[16] = species: Rattus norvegicus; assay: Percent unchanged tumor size of DMBA-induced hormone-dependent mammary carcinoma tumors in ovarectiemised rats; type: functional; how it was run: as §3
[17] = species: Rattus norvegicus; assay: Percent unchanged tumor size of DMBA-induced hormone-dependent mammary carcinoma tumors in rats at 17 mg; type: functional
[18] = species: Rattus norvegicus; assay: Percent unchanged tumor size of DMBA-induced hormone-dependent mammary carcinoma tumors in rats at 34 mg; type: functional
[19] = species: Rattus norvegicus; assay: Progression of DMBA-induced hormone-dependent mammary carcinoma tumors in rats at 17 mg; type: functional
[20] = species: Rattus norvegicus; assay: Progression of DMBA-induced hormone-dependent mammary carcinoma tumors in rats at 34 mg; type: functional
[21] = species: Rattus norvegicus; assay: Progression of DMBA-induced hormone-dependent mammary carcinoma tumors in rats at 8.5 mg; type: functional
[22] = species: Rattus norvegicus; assay: Progression of DMBA-induced hormone-dependent mammary carcinoma tumors in ovariectomised rats; type: functional; how it was run: as §3
[23] = species: Rattus norvegicus; assay: Complete remission of DMBA-induced hormone-dependent mammary carcinoma tumors in rats at 34 mg; type: functional; how it was run: as §1
[24] = species: Rattus norvegicus; assay: Initial tumor number of DMBA-induced hormone-dependent mammary carcinoma in rats at 17 mg; type: functional; how it was run: as §2
[25] = species: Rattus norvegicus; assay: Initial tumor number of DMBA-induced hormone-dependent mammary carcinoma in rats at 34 mg; type: functional; how it was run: as §2
[26] = species: Rattus norvegicus; assay: Initial tumor number of DMBA-induced hormone-dependent mammary carcinoma in rats at 8.5 mg; type: functional; how it was run: as §2
[27] = biological target: T1, Estrogen receptor (Mus musculus) (UniProt O08537+P19785); assay: Antiestrogenic activity in uterotrophic test in mice at 0 ug; type: functional
T1 sequence (O08537 whole entry, looked up): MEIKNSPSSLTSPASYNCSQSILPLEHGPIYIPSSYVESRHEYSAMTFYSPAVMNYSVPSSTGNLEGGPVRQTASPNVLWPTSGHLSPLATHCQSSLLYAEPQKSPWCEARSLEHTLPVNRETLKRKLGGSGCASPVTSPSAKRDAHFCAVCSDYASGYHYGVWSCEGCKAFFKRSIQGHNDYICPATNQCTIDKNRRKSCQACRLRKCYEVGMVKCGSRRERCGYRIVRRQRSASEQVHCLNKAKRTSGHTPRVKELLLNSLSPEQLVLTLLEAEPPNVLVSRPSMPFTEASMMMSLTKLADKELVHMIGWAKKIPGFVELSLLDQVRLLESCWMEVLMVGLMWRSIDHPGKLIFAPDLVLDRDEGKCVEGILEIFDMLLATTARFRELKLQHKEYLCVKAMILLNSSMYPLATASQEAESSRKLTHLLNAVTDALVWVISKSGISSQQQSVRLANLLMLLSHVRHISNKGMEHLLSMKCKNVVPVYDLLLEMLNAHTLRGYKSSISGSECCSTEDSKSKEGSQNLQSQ
T1 sequence (P19785 whole entry, looked up): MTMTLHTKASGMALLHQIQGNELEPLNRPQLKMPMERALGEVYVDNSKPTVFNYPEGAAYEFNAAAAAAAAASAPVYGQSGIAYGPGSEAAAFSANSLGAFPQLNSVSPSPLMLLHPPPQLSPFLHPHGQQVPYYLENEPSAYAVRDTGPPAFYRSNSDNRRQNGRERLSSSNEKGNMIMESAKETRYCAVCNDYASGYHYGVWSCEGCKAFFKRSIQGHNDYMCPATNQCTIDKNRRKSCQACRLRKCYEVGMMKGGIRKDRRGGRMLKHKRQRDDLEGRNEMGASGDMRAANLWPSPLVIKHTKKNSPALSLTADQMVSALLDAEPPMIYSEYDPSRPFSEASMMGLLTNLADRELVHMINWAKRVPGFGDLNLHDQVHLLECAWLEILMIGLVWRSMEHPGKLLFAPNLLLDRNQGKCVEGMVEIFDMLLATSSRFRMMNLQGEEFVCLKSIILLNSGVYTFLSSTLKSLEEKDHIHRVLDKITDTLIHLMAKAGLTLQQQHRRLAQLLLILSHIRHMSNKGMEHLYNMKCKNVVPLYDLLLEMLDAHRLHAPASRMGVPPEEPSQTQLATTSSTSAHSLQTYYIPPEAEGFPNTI
How it was run: (§5)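 Immature female NMRI mice, 20 days old (14.5 ± 1.2 g), randomly grouped 10 per group. Each received a daily sc injection for 3 days of 0.1 mL olive oil solution containing test compound, together with estrone to stimulate uterine growth. Uteri were removed 24 h after the last injection and weighed. Results are reported as % inhibition of the estrone-stimulated uterine weight gain, mean ± SD.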

[28] = biological target: T1, Estrogen receptor (Mus musculus); assay: Antiestrogenic activity in uterotrophic test in mice at 100 ug; type: functional; how it was run: as §5
[29] = biological target: T1, Estrogen receptor (Mus musculus); assay: Antiestrogenic activity in uterotrophic test in mice at 1000 ug; type: functional; how it was run: as §5
[30] = biological target: T1, Estrogen receptor (Mus musculus); assay: Antiestrogenic activity in uterotrophic test in mice at 3.3 ug; type: functional; how it was run: as §5
[31] = biological target: T1, Estrogen receptor (Mus musculus); assay: Estrogenic activity in uterotrophic test in mice at 2700 ug; type: functional
How it was run: (§6)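 Uterine growth stimulation in immature female NMRI mice, 20 days old (14.5 ± 1.2 g), 10 per group. Test compound in 0.1 mL olive oil was given sc daily for 3 days. Uteri were excised 24 h after the final injection and weighed. Effect is reported as mean ± SD.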

[32] = biological target: T1, Estrogen receptor (Mus musculus); assay: Estrogenic activity in uterotrophic test in mice at 300 ug; type: functional
How it was run: (§7)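 Immature (20-day-old) female NMRI mice, 14.5 ± 1.2 g, randomized into groups of 10. Given the test compound sc daily for 3 days in 0.1 mL olive oil. Uteri removed 24 h after the last injection; uterine weight taken as the read-out, means ± SD. Dose in μg.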

[33] = biological target: T1, Estrogen receptor (Mus musculus); assay: Estrogenic activity in uterotrophic test in mice at 30 ug; type: functional; how it was run: as §6
[34] = biological target: T1, Estrogen receptor (Mus musculus); assay: Estrogenic activity in uterotrophic test in mice at 0 ug; type: functional; how it was run: as §6
[35] = biological target: T1, Estrogen receptor (Mus musculus); assay: Estrogenic activity in uterotrophic test in mice at 100 ug; type: functional; how it was run: as §6
[36] = biological target: T1, Estrogen receptor (Mus musculus); assay: Estrogenic activity in uterotrophic test in mice at 900 ug; type: functional; how it was run: as §7
[37] = species: Rattus norvegicus; assay: Percent change in body weight DMBA-induced hormone-dependent mammary carcinoma tumors in ovariectomised rats after 7 days; type: functional; how it was run: as §3
[38] = biological target: T1, Estrogen receptor (Mus musculus); assay: Inhibitory activity in mouse uterine weight test at 0.1 ug; type: functional
How it was run: (§8)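 Antiuterotrophic (Dorfman) assay in immature 20-day-old female NMRI mice, groups of 10. Uterine growth was stimulated with estrone (0.1 μg) and the test compound was given alongside it, sc daily for 3 days in 0.1 mL olive oil. Uteri were taken 24 h after the last dose. Uterine weight is reported as means ± SD and inhibition as % of the estrone-stimulated response.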

[39] = biological target: T1, Estrogen receptor (Mus musculus); assay: Inhibitory activity in mouse uterine weight test at 100 ug; type: functional; how it was run: as §8
[40] = biological target: T1, Estrogen receptor (Mus musculus); assay: Inhibitory activity in mouse uterine weight test at 1000 ug; type: functional; how it was run: as §8
[41] = species: Rattus norvegicus; assay: Percent change in DMBA-induced hormone-dependent mammary carcinoma tumor area in ovariectomised rats after 28 days; type: functional; how it was run: as §3
[42] = species: Rattus norvegicus; assay: Final number of DMBA-induced hormone-dependent mammary carcinoma tumors in rats at 34 mg; type: functional; how it was run: as §4
[43] = biological target: T1, Estrogen receptor (Mus musculus); assay: Inhibitory activity in mouse uterine weight test at 3.3 ug; type: functional; how it was run: as §8
[44] = species: Rattus norvegicus; assay: Complete remission of DMBA-induced hormone-dependent mammary carcinoma tumors in rats at 17 mg; type: functional; how it was run: as §1
[45] = species: Rattus norvegicus; assay: Partial remission of DMBA-induced hormone-dependent mammary carcinoma tumors in rats at 17 mg; type: functional; how it was run: as §2
[46] = system: Estrogen receptor (Bos taurus); assay: Displacement of [3H]estradiol from calf estrogen receptor

`CCCCC(c1cccc(O)c1)C(CCCC)c1cccc(O)c1` (stereo unspecified) gave a Tumors [1] of 2%, a Change [2] of 534% and a No. of tumors [3] of 8. It also gave a No. of tumors [4] of 45, a No. of tumors [5] of 37 and a Tumors [6] of 74%. The Tumors [7] was 9%, the Change [8] was 1.7% and the Change [9] was 0.3%. The Change [10] was 1.5%, the Change [11] was 389% and the Change [12] was 260%. For the same compound, the Tumors [13] was 9%, the Tumors [14] was 23% and the Tumors [15] was 24%. The Tumors [16] was 3%, the Tumors [17] was 36% and the Tumors [18] was 27%. For the same compound, the Tumors [19] was 55%, the Tumors [20] was 58% and the Tumors [21] was 65%. For the same compound, the Tumors [22] was 0%, the Tumors [23] was 6% and the No. of tumors [24] was 27. For the same compound, the No. of tumors [25] was 22, the No. of tumors [26] was 21 and the Effect [27] was 10.5. It also gave an Effect [28] of 25.9, an Effect [29] of 38.1 and an Effect [30] of 33.9. The Effect [31] was 35.2, the Effect [32] was 16.5 and the Effect [33] was 11.2. The Effect [34] was 10.5, the Effect [35] was 12.6 and the Effect [36] was 30.8. For the same compound, the Change [37] was 3.6%, the inhibition [38] was 3% and the inhibition [39] was 45%. The inhibition [40] was 1%, the Change [41] was -96% and the No. of tumors [42] was 30. It also gave an inhibition [43] of 16%, a Tumors [44] of 3% and a Tumors [45] of 6%. It also gave a Ka [46] of 2.3e+07 M⁻¹.

— ChEMBL document CHEMBL1121898, “Potential antiestrogens. Synthesis and evaluation of mammary tumor inhibiting activity of 1,2-dialkyl-1,2-bis(3'-hydroxyphenyl)ethanes” (1981)
